# Screens from PubChem.
# An excerpt weighted towards active compounds, which were near 3.5% of everything screened.
# MrgX1 agonist – agonists of human MrgX1 receptor, primary screen, HEK293 cells, Fluo-4 calcium flux | Fluo-4 calcium fluorescence, agonist mode; hits give high values | B-score at 10 µM | actives 0.44% (n = 310,000);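 active means calcium response B-score plate-corrected fluorescence ratio at least 3 library SD, with starting fluorescence B-score inside 5 SD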
# Target sequence (Q96LB2 whole entry, looked up): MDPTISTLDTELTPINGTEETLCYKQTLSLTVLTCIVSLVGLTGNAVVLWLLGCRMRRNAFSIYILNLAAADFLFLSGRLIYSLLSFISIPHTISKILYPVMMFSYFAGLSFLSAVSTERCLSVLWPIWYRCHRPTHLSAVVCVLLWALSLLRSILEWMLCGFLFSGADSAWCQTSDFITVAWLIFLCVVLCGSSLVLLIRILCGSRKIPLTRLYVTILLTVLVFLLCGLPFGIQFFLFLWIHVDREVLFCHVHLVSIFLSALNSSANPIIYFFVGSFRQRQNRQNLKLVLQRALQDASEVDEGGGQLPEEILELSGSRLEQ
#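 Material: MrgX1-expressing HEK293 cells; input: 15,000 cells per well; doses: test compound given as first of three sequential additions; schedule: overnight plating before 1 h dye loading; technique: Fluo-4 NW calcium-flux fluorescence, kinetic read; evaluation: baseline-normalised fluorescence change ratio, B-scored; control set: plate-wise positive and negative controls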
# RGS4 pot – RGS4 potentiators or activators, primary screen, cell-based, HEK293 M3R inducible RGS4, calcium flux. carbachol calcium flux Fluo4; hits give low values. B-score at 10 µM. actives 0.92% (n = 310,000). AID 463111, 2010;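 active means B-score of the integrated calcium signal more than 4 SD below the library mean, with starting fluorescence not abnormally high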;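 further: negative B-score means reduced calcium response which marks RGS4 activation or potentiation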
#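 System: HEK293 FlpIn-TREx cells, stable M3R, doxycycline-inducible RGS4. Timing: overnight RGS4 induction, 30 min dye load 37 °C, 20 min compound RT. Also added: carbachol, ECmax concentration. Measured by: Fluo4 fluorescence kinetic imaging of calcium. Evaluation: integrated calcium ratio converted to B score.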
# MrgX1 antag – antagonists of human MrgX1 receptor, primary screen, HEK293 cells, Fluo-4 calcium flux; AID 588676, 2011; actives 1.3% (n = 310,000); Mas-related G-protein coupled receptor member X1 (Homo sapiens), Q96LB2; B-score at 10 µM; BAM8-22 antagonism; hits give low values;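 active means calcium-response B-score plate-corrected more than 3 library SD below zero, starting fluorescence within 5 deviations, no agonist response on first addition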;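 further: peak minus trough fluorescence over baseline after final BAM8-22 challenge near maximal dose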
# MrgX1 PAM – positive allosteric modulators of MrgX1, primary screen, HEK293 cells, Fluo-4 calcium flux | actives 0.63% (n = 310,000) | FDSS; hits give high values | B-score at 10 µM;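 active means plate-corrected calcium response at least 3 library SD above typical, normal starting fluorescence, not activating the receptor alone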;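 further: compound read alongside a low EC10 to EC30 dose of BAM8-22 agonist; peak minus trough fluorescence over baseline measured at the second addition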
# RGS4 inh – RGS4 inhibitors, primary screen, cell-based, HEK293 M3R inducible RGS4, calcium flux | Fluo-4 calcium flux; hits give high values; triggered by carbachol at its EC20 | B-score at 10 µM | actives 0.45% (n = 310,000) | AID 463165, 2010;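 active means B-score, a plate-corrected calcium signal, over three deviations above library mean, with baseline fluorescence within five deviations of library mean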;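 further: RGS4 expression induced by doxycycline in cells with stable M3 receptor; B-score is computed from the integrated fluorescence ratio over baseline after carbachol; higher B-score means a larger calcium signal and so more RGS4 inhibition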
# Target sequence (P49798 whole entry, looked up): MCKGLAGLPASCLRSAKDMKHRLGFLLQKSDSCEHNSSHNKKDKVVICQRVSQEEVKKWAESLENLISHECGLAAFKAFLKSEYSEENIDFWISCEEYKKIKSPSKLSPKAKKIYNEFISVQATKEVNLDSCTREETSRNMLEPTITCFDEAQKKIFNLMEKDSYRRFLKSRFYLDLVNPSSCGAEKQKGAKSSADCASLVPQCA
# MrgX1 antag conf – MrgX1 receptor antagonists, duplicate retest, confirmation, HEK293 cells, Fluo-4 calcium flux | shares compounds with MrgX1 antag | BAM8-22 calcium flux; hits give low values | remaining BAM8-22 calcium response % of control (hits give low values), % at 10 µM | actives 19% (n = 2,300) | AID 602420, 2012;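 active means remaining agonist calcium response no higher than 100% minus 3 SD of agonist-only control wells, with starting fluorescence near control levels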;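 further: agonist BAM8-22 given at a near maximal EC90 to ECmax level; peak minus minimum fluorescence divided by baseline after agonist addition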
# HEK293 Ca flux – nonspecific calcium signal in parental HEK293, confirmation, counter-screen for MrgX1 antagonist project, parental HEK293 cells, Fluo-4 calcium flux; fluorescence ratio F(max-min)/F0 at 10 µM; shares compounds with MrgX1 antag; actives 2% (n = 4,000); Fluo-4 calcium fluorescence, FDSS;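 active means duplicate-averaged calcium fluorescence ratio at least three times the standard deviation of buffer wells, a nonspecific response in parental cells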
# HEK293 Ca counter – calcium response in parental HEK293 cells, primary screen, counter-screen for MrgX1 allosteric activator project, cell-based, Fluo-4 calcium flux, duplicate | shares compounds with MrgX1 antag | Fluo-4 fluorescence ratio; hits give high values | fluorescence ratio F(max-min)/F0 at 10 µM | actives 0.4% (n = 4,000) | AID 624114, 2012;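 active means calcium fluorescence ratio, averaged over duplicates, at least 3 SD of the buffer-well ratio, meaning a nonspecific response in receptor-free cells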;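 further: untransfected parental HEK293 lacking MrgX1 used as counterscreen for MrgX1 allosteric activators; fluorescence change taken during the second addition on a kinetic imager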
# HEK293 Ca cntr2 – calcium response in parental HEK293 cells, primary screen, counter-screen for MrgX1 agonist project, cell-based, Fluo-4 calcium flux, duplicate, agonist mode | actives 8.7% (n = 4,000) | fluorescence ratio F(max-min)/F0 at 10 µM | shares compounds with MrgX1 antag | Fluo-4 calcium fluorescence (FDSS); hits give high values;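 active means calcium fluorescence ratio at least three times the spread of buffer wells, meaning a non-specific response in parental cells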
# The depositor's hits bear a star; i = inactive; · = no result given.
SMILES,MrgX1 agonist,RGS4 pot,MrgX1 antag,MrgX1 PAM,RGS4 inh,MrgX1 antag conf,HEK293 Ca flux,HEK293 Ca counter,HEK293 Ca cntr2
Cc1ccc(Nc2c3c(nc4ncnn24)CCC3)cc1,i,i,-7.23*,i,i,i,i,i,i
Cc1ccc(C(NC(=O)c2ccccc2)C(Cl)(Cl)Cl)cc1 (stereo not given),i,i,i,i,i,·,·,·,·
CC(=O)NC(=S)Nc1ccc(S(=O)(=O)N(C)Cc2ccccc2)cc1,i,i,i,i,i,·,·,·,·
O=C(Nc1ccccc1F)C(=O)c1cn(CC(=O)N2CCCCC2)c2ccccc12,i,i,-5.03*,i,i,i,i,i,i
O=S(=O)(c1ccccc1)N1CCN(Cc2cccc(Cl)c2)CC1,i,·,-6.89*,i,·,i,i,i,i
N#CCSc1nc2ccccc2c(=O)n1C1CCCCC1,i,i,i,i,i,·,·,·,·
Cc1oc(-c2cc(F)cc(F)c2)nc1CN1CCN(C(=O)c2ccco2)CC1,i,i,i,i,i,·,·,·,·
COc1ccc(OC)c(-n2c(-c3ccccc3)n[nH]c2=S)c1,i,i,-5.18*,i,i,i,i,i,i
Cc1c(C(=O)N2CCN(Cc3ccc4c(c3)OCO4)CC2)sc2ncnc(N3CCN(c4ccccc4)CC3)c12,i,i,-10.5*,i,i,60.2%*,i,i,i
O=C(NC(=S)NCCN1CCOCC1)c1ccccc1Cl,i,i,-4.88*,i,i,i,i,i,i
Cc1cc(NC(=O)COc2ccccc2C)ccc1NC(=O)c1cccs1,i,i,i,i,i,·,·,·,·
O=C1C2N=NN(CC(=O)N3N=C(c4ccccc4)CC3c3ccc([N+](=O)[O-])cc3)C2C(=O)N1c1ccccc1 (stereo not given),i,i,i,i,i,·,·,·,·
O=C(COc1cccc2ccccc12)Nc1cc(Cl)ccc1C(=O)O,i,i,-7.55*,i,i,61.7%*,i,i,i
COc1ccccc1CNC(=O)CS(=O)(=O)c1ccc(C)cc1,i,i,i,i,i,·,·,·,·
Cc1cccc2cc3c(N)c(C#N)sc3nc12,i,i,i,i,i,·,·,·,·
CCOC(=O)N1CCN(c2c(N3CCOCC3)c(=O)c2=O)CC1,i,i,i,i,i,·,·,·,·
O=C(C(=O)N1CCN(c2cccc(Cl)c2)CC1)c1cn(CC(=O)N2CCOCC2)c2ccccc12,i,i,i,i,i,·,·,·,·
O=C(NCc1ccc2c(c1)OCO2)c1ccc(S(=O)(=O)N2CCCCC2)cc1,i,i,i,i,i,·,·,·,·
O=C(Nc1ccncc1)c1cncc(Br)c1,i,i,-5.45*,i,i,i,i,i,i
Fc1ccc(C2C3=C(Nc4ncnn42)c2ccccc2OC3c2ccncc2)cc1 (stereo not given),i,i,i,i,i,·,·,·,·
Cc1c(C(=O)c2cccc(F)c2)c2ccccn2c1CCC#N,i,i,-10.3*,i,i,84.0%*,i,i,i
CC1(C)NC(=O)N(CC(=O)O)C1=O,i,i,i,i,i,·,·,·,·
O=C1CCCN1CCC12CC3CC(CC(C3)C1)C2,i,i,-4.66*,i,i,i,i,i,i
Cc1cc(C)c(C(N)=O)c(NC(=O)Nc2ccccc2Cl)n1,i,i,-4.55*,i,i,i,i,i,i
COc1ccc(OC)c(NC(=O)c2nc(-c3ccccc3)oc2C)c1,i,i,i,i,i,·,·,·,·
SMILES,MrgX1 agonist,RGS4 pot,MrgX1 antag,MrgX1 PAM,RGS4 inh,MrgX1 antag conf,HEK293 Ca flux,HEK293 Ca counter,HEK293 Ca cntr2
N#CCC(=O)Nc1ccc(C(=O)NCc2ccccn2)cc1,i,i,i,i,i,·,·,·,·
CC(NC(=O)CSc1nc2ccc(N)cc2s1)c1ccccc1 (stereo not given),i,i,-5.53*,i,i,i,i,i,i
COc1ccc(-c2cc(-c3ccc(Cl)cc3)c(C#N)c(SCC(=O)O)n2)cc1,i,i,-5.86*,i,i,i,i,i,i
OCCOCCN1CCN(C(=S)Nc2ccccc2)CC1,i,i,i,i,i,·,·,·,·
c1ccc(-c2ccc(Oc3cc(N4CCOCC4)nc(-c4ccccc4)n3)cc2)cc1,i,i,i,i,i,·,·,·,·
CCN1CCN(Cc2ccc(NC(=O)c3ccc(C)c(NC(=O)c4ccno4)c3)cc2C(F)(F)F)CC1,i,i,i,i,i,·,·,·,·
Cc1sc(NC(=O)c2sc3nc4c(C)cccc4cc3c2N)c(C#N)c1C,i,i,-6.2*,i,i,60.0%*,i,i,i
COC(=O)Nc1nn(-c2ccc(OC)cc2)c(=O)c(C#N)c1C,i,i,i,i,i,·,·,·,·
COc1ccccc1C(=O)C1CCCN(C(=O)CN2CCCCC2=O)C1 (stereo not given),i,i,i,i,i,·,·,·,·
CCN1CCN(c2ncnc3c2nnn3Cc2ccccc2)CC1,i,i,-4.58*,i,i,i,i,i,i
O=C(Nc1ccccc1C(=O)N1CCCC1)C1CCN(c2ncccn2)CC1,i,i,-7.22*,i,i,i,i,i,i
CC1(C)Cc2c(c(-c3ccco3)nc3sc4c(NCCCO)ncnc4c23)CO1,i,i,i,i,i,·,·,·,·
